Data on 6 compounds can be found in ChEMBL document CHEMBL5705888, “Substrate specificity and inhibitors of LRRK2, a protein kinase mutated in Parkinson's disease” (Biochem J, 2009).

Calls of active or inactive are those of the source. The rule behind the calls is not given here. A value given as a limit tells only on which side of the number the result lay.

Experiment [1] deals with Leucine-rich repeat serine/threonine-protein kinase 2 (Homo sapiens, UniProt Q5S007). Briefly: Inhibition of LRRK2 in human Flp-In-T-REx-293 cells harboring GFP-tagged constitutively active G14V-Rho mutant assessed as inhibition of ERM phosphorylation at 10 uM incubated for 1 hr in presence of LRRKtide by immunoblot analysis. Format: cell-based. The essentials:
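Flp-in T-REx cells carrying GFP-tagged G14V-Rho were left uninduced or induced with 1 μg/ml doxycycline. At 7 h, compound at 10 μM was added for 1 h. Cells were lysed in SDS lysis buffer, run on 4–12% gels and immunoblotted with pan-phospho-ERM antibody (1 μg/ml in milk/TBST containing 10 μg/ml LRRKtide).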
(A western blot detects proteins with antibodies after separation by electrophoresis.)

Experiment [2] concerns the target MAP kinase-interacting serine/threonine-protein kinase 2 (Homo sapiens) (UniProt Q9HBH9). Briefly: Inhibition of MNK2 (unknown origin) at 1 uM incubated for 30 mins in presence of [gamma-33P]ATP by multidrop micro reagent based assay relative to control; values are per cent of control.
Experiment [3] addresses T1, Eukaryotic elongation factor 2 kinase (Homo sapiens) (UniProt O00418).
T1 sequence (whole entry): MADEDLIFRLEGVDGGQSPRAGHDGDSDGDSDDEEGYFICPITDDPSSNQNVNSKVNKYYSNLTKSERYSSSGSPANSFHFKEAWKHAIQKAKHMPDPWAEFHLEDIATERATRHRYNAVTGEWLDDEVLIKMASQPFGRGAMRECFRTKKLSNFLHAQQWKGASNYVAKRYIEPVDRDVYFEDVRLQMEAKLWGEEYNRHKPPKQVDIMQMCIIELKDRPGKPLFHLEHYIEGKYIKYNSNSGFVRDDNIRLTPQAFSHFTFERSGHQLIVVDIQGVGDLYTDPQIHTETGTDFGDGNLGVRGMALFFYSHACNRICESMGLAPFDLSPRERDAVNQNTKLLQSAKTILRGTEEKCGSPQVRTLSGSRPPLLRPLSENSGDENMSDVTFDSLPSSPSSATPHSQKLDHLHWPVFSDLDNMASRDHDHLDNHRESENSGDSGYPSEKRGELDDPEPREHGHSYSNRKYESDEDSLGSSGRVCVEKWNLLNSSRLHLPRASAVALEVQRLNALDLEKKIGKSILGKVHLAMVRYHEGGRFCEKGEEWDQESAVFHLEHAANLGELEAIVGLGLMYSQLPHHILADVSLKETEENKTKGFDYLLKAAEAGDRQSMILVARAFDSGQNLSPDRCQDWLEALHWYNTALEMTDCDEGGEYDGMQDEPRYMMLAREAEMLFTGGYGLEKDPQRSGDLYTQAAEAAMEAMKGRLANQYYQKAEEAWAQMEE
Kind of experiment: Inhibition of EF2K (unknown origin) at 1 uM incubated for 30 mins in presence of [gamma-33P]ATP by multidrop micro reagent based assay relative to control.

The target in experiment [4] is Aurora kinase B (Homo sapiens) (UniProt Q96GD4). Briefly: Inhibition of Aurora B kinase (unknown origin) at 1 uM incubated for 30 mins in presence of [gamma-33P]ATP by multidrop micro reagent based assay relative to control; values are per cent of control.
Chain of Aurora kinase B (Homo sapiens) (Q96GD4 whole entry): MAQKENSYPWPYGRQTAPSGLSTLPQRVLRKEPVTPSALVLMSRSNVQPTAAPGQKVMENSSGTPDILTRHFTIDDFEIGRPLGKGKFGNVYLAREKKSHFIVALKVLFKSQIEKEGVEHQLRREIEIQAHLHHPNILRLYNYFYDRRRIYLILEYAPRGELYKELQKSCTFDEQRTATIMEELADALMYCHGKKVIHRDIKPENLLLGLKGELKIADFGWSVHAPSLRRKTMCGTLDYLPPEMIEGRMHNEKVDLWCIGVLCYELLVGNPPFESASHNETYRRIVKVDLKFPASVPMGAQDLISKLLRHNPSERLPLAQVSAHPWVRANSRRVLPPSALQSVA
Experiment [5] deals with T2, Serine/threonine-protein kinase 3 (Homo sapiens) (UniProt Q13188).
T2 sequence (whole entry): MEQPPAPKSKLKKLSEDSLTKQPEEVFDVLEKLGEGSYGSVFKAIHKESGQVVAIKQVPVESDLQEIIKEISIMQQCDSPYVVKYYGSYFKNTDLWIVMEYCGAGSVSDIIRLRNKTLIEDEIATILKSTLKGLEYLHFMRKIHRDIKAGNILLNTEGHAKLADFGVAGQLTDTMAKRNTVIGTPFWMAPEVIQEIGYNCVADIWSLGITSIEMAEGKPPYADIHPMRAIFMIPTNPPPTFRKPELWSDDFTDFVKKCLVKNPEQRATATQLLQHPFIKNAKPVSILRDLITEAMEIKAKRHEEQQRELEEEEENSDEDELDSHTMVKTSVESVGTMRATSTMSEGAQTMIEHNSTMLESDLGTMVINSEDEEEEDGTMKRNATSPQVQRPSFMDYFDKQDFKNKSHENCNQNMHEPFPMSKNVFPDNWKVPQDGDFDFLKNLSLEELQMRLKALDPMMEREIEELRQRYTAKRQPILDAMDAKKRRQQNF
Briefly: Inhibition of MST2 (unknown origin) at 1 uM incubated for 30 mins in presence of [gamma-33P]ATP by multidrop micro reagent based assay relative to control; values are per cent of control.

The target in experiment [6] is T3, Serine/threonine-protein kinase STK11 (Homo sapiens) (UniProt Q15831).
T3 sequence (whole entry): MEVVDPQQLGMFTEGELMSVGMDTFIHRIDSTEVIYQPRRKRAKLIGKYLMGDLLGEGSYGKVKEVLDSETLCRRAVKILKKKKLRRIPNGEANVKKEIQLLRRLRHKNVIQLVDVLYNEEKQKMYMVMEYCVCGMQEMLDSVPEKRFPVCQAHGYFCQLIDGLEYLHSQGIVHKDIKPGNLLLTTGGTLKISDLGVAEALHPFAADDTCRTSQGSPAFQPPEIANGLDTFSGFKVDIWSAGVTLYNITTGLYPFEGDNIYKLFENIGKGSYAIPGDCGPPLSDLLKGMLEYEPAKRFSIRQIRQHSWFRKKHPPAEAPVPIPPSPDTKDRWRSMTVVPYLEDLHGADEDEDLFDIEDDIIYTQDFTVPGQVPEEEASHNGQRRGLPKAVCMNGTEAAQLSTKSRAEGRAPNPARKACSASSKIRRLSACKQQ
Kind of experiment: Inhibition of LKB1 (unknown origin) at 1 uM incubated for 30 mins in presence of [gamma-33P]ATP by multidrop micro reagent based assay relative to control.

The target of experiment [7] is AMP-activated protein kinase, AMPK (Homo sapiens) (UniProt P54646+O43741+P54619+Q9UGJ0+Q9Y478+Q13131+Q9UGI9). Briefly: Inhibition of AMPK (unknown origin) at 1 uM incubated for 30 mins in presence of [gamma-33P]ATP by multidrop micro reagent based assay relative to control; values are per cent of control.
Experiment [8] has as its target Protein kinase C alpha type (Homo sapiens) (UniProt P17252). Briefly: Inhibition of PKCalpha (unknown origin) at 1 uM incubated for 30 mins in presence of [gamma-33P]ATP by multidrop micro reagent based assay relative to control; values are per cent of control.
Experiment [9] deals with Ephrin type-A receptor 2 (Homo sapiens) (UniProt P29317). Kind of experiment: Inhibition of EPH A2 (unknown origin) at 1 uM incubated for 30 mins in presence of [gamma-33P]ATP by multidrop micro reagent based assay relative to control; values are per cent of control.
Chain of Ephrin type-A receptor 2 (Homo sapiens) (P29317 whole entry, the tested form may be a part): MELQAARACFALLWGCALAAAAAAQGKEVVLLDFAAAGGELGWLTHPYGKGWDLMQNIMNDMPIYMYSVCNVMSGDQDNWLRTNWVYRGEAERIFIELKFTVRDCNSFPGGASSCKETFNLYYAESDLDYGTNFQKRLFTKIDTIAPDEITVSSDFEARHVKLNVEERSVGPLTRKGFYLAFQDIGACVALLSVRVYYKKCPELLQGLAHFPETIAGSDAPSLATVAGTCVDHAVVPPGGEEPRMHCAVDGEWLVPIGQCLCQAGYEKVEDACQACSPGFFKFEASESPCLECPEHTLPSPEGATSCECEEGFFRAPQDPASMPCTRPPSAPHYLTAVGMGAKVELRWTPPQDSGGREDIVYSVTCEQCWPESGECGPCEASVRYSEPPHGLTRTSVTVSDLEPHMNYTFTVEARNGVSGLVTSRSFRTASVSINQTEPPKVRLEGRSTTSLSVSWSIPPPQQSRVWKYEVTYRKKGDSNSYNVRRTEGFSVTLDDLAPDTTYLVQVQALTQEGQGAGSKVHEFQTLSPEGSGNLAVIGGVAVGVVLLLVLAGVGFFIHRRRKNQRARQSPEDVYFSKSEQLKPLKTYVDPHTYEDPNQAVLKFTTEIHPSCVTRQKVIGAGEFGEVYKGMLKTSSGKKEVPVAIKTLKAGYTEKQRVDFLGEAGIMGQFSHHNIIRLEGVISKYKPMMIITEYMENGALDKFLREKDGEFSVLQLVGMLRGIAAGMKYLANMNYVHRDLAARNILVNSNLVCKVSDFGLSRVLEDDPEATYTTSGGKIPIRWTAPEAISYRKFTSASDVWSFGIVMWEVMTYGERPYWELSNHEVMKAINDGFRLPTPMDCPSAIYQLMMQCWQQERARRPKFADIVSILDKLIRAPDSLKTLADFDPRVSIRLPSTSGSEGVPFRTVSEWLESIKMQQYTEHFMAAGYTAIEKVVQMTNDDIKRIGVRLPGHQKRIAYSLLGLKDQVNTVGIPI
Experiment [10] has as its target Leucine-rich repeat serine/threonine-protein kinase 2 (Homo sapiens, UniProt Q5S007, G2019S). Kind of experiment: Inhibition of GST-tagged LRRK2 G2019S mutant (1326 to 2527 residues) (unknown origin) using peptide as substrate incubated for 15 mins in presence of ATP by immunoblotting analysis.

Chain of MAP kinase-interacting serine/threonine-protein kinase 2 (Homo sapiens) (Q9HBH9 whole entry, looked up): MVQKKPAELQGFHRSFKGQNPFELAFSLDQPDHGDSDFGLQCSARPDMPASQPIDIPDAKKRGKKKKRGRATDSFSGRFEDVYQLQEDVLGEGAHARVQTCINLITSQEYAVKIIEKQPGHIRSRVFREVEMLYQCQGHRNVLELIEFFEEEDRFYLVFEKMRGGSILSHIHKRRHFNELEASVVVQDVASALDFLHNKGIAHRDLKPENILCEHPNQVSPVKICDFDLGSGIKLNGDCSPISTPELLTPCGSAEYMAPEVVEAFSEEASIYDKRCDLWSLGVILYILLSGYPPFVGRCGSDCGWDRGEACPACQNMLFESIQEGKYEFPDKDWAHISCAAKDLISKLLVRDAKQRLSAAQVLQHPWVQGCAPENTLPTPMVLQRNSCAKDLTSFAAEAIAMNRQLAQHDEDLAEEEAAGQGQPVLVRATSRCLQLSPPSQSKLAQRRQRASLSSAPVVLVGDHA
Chain of Leucine-rich repeat serine/threonine-protein kinase 2 (Homo sapiens, UniProt Q5S007, G2019S) (Q5S007 whole entry G2019S, the tested form may be a part): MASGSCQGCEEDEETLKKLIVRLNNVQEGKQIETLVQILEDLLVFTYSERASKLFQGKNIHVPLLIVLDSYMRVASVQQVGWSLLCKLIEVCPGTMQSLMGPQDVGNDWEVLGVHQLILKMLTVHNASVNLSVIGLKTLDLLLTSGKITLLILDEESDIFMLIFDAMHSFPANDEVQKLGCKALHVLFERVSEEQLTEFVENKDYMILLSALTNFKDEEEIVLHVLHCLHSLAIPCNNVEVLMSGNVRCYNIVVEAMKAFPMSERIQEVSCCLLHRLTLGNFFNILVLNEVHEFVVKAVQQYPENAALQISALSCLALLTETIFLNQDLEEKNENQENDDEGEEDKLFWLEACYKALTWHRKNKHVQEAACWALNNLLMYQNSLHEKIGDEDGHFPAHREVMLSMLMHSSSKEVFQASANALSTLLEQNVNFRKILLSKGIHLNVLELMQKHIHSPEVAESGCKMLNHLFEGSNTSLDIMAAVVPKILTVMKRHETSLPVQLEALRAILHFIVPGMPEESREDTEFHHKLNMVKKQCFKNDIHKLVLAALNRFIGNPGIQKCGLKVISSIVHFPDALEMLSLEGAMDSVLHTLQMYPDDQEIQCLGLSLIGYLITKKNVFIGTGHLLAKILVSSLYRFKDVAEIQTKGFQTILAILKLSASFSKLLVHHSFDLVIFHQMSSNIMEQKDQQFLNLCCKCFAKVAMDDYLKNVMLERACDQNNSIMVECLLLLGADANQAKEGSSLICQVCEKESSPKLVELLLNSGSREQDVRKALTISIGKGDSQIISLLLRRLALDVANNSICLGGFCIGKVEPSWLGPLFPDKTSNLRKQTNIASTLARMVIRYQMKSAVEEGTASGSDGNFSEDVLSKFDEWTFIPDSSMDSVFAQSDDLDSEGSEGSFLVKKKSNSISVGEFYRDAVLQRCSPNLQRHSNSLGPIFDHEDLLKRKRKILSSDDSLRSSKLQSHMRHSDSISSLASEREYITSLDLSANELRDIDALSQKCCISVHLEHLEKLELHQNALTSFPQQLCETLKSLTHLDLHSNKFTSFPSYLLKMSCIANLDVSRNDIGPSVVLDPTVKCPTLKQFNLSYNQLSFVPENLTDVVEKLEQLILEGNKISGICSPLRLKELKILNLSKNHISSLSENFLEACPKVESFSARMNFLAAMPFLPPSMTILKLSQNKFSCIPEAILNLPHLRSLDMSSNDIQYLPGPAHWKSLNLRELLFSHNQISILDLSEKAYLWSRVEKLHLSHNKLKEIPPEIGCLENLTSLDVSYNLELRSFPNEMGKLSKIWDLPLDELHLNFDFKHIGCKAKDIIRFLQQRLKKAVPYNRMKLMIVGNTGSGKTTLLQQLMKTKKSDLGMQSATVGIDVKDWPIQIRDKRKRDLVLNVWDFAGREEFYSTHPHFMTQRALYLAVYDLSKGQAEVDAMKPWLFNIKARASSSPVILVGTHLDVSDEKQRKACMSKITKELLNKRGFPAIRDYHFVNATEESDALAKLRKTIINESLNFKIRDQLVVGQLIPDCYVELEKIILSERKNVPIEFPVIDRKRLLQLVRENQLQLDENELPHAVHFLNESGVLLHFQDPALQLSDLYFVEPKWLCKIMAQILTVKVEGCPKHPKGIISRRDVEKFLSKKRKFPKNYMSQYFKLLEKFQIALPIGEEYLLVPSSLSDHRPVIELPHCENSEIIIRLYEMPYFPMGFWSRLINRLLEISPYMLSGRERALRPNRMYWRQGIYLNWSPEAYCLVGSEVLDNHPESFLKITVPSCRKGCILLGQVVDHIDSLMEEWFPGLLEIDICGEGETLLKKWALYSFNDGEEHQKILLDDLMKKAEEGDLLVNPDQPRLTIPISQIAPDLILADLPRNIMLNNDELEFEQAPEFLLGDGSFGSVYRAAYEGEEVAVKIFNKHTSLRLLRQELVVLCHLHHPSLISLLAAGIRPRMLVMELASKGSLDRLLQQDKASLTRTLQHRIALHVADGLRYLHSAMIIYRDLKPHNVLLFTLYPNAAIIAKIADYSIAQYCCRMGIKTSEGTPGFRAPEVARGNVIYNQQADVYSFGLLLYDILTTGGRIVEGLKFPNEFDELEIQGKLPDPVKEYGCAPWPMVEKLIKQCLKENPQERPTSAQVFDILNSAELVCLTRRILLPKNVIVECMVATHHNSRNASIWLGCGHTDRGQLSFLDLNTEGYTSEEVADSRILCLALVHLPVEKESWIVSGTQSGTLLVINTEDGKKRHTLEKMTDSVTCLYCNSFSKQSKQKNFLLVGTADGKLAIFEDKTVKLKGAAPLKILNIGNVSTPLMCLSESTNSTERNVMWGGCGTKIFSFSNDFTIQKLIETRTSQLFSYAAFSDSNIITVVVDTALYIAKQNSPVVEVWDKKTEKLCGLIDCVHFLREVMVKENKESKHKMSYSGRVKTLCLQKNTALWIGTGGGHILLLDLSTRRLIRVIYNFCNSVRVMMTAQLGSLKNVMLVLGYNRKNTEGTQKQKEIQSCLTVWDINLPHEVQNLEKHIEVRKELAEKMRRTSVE
Chain of Leucine-rich repeat serine/threonine-protein kinase 2 (Homo sapiens, UniProt Q5S007) (Q5S007 whole entry): as the sequence (Q5S007 whole entry G2019S, the tested form may be a part) above, with S2019G counted along it

Turning to `C[C@@H](N)[C@H]1CC[C@H](C(=O)Nc2ccncc2)CC1`, in experiment [1], the inhibition entry was “inactive”.
For `Cc1cncc2cccc(S(=O)(=O)N3CCCNC[C@@H]3C)c12`, the residual activity in [2] was determined as 49%; in experiment [3], 99%; in experiment [4], 11%; in experiment [5] it was 41%; in [7], 45%; in experiment [8] it was 70%. Besides, the residual activity in [9] turned out to be 49%. Moreover, in experiment [6], the inhibition stood at 50%. The inhibition entry in experiment [1] was “inactive”. In addition, the half-inhibitory concentration (IC50) in [10] came to 0.15 µM.
Regarding `CCn1c(-c2nonc2N)nc2cnc(Oc3cccc(NC(=O)c4ccc(OCCN5CCOCC5)cc4)c3)cc21` [GSK-269962A], the residual activity in experiment [2] turned out to be 51%; in [3] it was 113%; in experiment [4] it was 36%; in [5], 98%; in experiment [8], 32%; in [9] it was 108%. In experiment [6], the inhibition was 58%. Also, in experiment [1], the inhibition entry is “inactive”. Besides, in experiment [10], the IC50 was 2.3 µM.
Take `CCN(CC)CCNC(=O)c1c(C)[nH]c(/C=C2\C(=O)Nc3ccc(F)cc32)c1C`: the residual activity in [4] came out at 29%; in experiment [7] it was 15%. Also, the inhibition entry in experiment [1] is “inactive”.
Regarding `O=S(=O)(c1cccc2cnccc12)N1CCCNCC1` [FASUDIL], the IC50 in [10] is over 30 µM.
As to `CC1=C(C(=O)Nc2cc3cn[nH]c3cc2F)C(c2ccc(C(F)(F)F)cc2)CC(=O)N1` (centres undefined), the residual activity is 88% in experiment [2]; 99% in [3]; 59% in experiment [4]; 108% in [5]; 78% in experiment [7]; 82% in [8]. Also, the residual activity in experiment [9] came to 105%. In experiment [6], the inhibition worked out at 58%. Besides, the inhibition result in experiment [1] was “inactive”. In addition, in [10], the IC50 was over 100 µM.

For orientation: inhibition means the share of the control response that was lost under treatment. A word on the IC50: it is the point on the concentration scale where inhibition reaches its midpoint.
